Drawing on ChEMBL document CHEMBL5653631, “A Potent and Selective ULK1 Inhibitor Suppresses Autophagy and Sensitizes Cancer Cells to Nutrient Stress” (iScience, 2018), this text covers inhibition and fold change (FC) for three compounds.

A word on the inhibition: it is how much of the control response was suppressed.

The target in assay [1] is Serine/threonine-protein kinase Nek4 (Homo sapiens) (UniProt P51957). The assay can be described thus: Inhibition of human recombinant NEK4 at 15 nM in presence of ATP by radiometric assay relative to control.
For assay [2], the target named is Mitogen-activated protein kinase kinase kinase 20 (Homo sapiens) (UniProt Q9NYL2). The assay can be described thus: Inhibition of human recombinant ZAK at 15 nM related to control ULK1.
Sequence of Mitogen-activated protein kinase kinase kinase 20 (Homo sapiens) (Q9NYL2 2-800 limits assumed): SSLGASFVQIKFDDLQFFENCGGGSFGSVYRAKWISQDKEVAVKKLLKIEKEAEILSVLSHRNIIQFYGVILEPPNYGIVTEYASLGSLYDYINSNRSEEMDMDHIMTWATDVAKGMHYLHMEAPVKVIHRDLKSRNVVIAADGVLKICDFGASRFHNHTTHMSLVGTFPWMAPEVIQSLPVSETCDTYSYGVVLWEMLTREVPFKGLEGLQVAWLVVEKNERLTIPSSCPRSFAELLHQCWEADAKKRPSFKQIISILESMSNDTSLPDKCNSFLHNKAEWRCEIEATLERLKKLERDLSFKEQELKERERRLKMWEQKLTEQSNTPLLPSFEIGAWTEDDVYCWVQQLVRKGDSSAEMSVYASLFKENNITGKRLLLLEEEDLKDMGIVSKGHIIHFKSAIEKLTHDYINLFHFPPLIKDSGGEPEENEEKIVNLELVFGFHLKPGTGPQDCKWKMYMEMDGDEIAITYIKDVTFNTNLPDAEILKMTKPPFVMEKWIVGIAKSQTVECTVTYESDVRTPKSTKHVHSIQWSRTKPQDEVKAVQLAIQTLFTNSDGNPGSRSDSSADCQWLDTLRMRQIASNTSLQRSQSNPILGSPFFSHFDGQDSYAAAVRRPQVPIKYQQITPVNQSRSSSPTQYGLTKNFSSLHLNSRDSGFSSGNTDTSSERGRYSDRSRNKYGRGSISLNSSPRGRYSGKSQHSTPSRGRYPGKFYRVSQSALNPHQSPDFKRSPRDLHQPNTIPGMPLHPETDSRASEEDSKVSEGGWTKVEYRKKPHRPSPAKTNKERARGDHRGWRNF
Assay [3] has as its target LIM domain kinase 1 (Homo sapiens) (UniProt P53667). The assay can be described thus: Inhibition of human recombinant LIMK1 at 15 nM in presence of ATP by radiometric assay relative to control.
For assay [4], the target named is Serine/threonine-protein kinase WNK1 (Homo sapiens) (UniProt Q9H4A3). Kind of assay: Inhibition of human recombinant Wnk1 at 15 nM in presence of ATP by radiometric assay relative to control.
Sequence of Serine/threonine-protein kinase WNK1 (Homo sapiens) (Q9H4A3 whole entry, looked up): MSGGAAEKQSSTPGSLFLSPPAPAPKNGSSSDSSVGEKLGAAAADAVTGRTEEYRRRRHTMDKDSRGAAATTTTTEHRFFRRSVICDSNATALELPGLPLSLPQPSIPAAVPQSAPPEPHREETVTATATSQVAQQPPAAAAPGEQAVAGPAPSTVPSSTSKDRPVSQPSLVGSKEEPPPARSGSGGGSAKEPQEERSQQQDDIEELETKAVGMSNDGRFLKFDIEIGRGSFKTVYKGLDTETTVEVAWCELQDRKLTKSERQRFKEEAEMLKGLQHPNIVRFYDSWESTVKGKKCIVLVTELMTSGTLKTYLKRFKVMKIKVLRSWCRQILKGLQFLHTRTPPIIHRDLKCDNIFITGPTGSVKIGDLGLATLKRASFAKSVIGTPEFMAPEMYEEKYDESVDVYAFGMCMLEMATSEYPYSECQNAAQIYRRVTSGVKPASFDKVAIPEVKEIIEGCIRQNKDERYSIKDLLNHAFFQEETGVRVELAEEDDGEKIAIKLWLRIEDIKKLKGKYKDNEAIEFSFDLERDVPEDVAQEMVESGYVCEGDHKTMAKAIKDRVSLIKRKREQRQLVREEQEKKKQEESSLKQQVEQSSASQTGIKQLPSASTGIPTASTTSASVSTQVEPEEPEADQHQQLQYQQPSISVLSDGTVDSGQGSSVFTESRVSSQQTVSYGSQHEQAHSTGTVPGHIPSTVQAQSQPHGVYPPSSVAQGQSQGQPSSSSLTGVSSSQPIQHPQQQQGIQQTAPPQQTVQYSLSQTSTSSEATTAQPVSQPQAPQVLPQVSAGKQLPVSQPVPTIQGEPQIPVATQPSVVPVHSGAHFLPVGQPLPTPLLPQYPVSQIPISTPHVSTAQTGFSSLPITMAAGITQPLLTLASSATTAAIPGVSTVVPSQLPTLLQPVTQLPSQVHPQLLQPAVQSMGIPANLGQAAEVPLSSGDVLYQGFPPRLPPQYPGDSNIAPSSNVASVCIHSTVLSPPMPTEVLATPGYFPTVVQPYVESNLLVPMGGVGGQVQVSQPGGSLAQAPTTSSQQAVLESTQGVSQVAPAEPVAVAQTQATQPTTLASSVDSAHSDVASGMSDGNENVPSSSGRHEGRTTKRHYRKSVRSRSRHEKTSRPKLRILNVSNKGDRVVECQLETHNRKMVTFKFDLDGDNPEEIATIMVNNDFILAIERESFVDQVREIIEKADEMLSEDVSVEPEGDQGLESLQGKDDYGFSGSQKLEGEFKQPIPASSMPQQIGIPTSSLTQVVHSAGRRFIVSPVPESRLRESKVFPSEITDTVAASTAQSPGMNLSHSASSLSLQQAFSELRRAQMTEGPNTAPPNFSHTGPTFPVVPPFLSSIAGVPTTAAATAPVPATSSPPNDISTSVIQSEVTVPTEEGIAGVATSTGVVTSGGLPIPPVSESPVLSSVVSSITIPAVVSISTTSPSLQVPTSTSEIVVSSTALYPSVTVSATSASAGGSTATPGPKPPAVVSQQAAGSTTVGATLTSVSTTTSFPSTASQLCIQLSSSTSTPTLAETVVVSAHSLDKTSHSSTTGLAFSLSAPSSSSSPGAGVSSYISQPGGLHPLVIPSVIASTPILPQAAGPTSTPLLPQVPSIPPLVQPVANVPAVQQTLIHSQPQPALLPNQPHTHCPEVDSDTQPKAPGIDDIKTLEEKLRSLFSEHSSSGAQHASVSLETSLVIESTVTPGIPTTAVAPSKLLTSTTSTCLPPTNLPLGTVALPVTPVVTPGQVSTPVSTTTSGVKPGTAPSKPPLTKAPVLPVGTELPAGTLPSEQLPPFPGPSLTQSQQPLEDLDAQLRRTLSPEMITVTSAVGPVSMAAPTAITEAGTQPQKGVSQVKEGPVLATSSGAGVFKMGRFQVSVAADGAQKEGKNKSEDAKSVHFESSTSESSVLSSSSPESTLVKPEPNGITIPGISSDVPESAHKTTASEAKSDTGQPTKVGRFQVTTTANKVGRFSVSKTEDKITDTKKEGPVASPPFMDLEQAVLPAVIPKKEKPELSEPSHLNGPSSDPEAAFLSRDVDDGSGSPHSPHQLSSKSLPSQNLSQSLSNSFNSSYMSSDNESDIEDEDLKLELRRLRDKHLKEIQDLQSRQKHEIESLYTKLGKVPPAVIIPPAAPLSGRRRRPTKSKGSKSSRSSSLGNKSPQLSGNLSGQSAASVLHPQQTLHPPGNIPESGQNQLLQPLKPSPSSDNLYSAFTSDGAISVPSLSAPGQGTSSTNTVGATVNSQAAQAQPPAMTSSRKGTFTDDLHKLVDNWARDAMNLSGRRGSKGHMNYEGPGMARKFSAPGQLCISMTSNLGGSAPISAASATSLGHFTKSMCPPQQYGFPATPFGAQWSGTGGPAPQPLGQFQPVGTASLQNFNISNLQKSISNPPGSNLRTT
Assay [5] has as its target 5'-AMP-activated protein kinase catalytic subunit alpha-2 (Homo sapiens) (UniProt P54646). Kind of assay: Inhibition of human recombinant AMPKa2 at 15 nM related to control ULK1. The essentials:
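Panel of 327 recombinant human kinases, each assayed in vitro by radiometric activity assay in duplicate at a single inhibitor concentration per compound, chosen with reference to its ULK1 inhibition. Activity remaining was expressed as percent of vehicle control, and percent inhibition was calculated as 100 minus percent activity remaining.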

Assay [6] has as its target Tyrosine-protein kinase Lyn (Homo sapiens) (UniProt P07948). The assay can be described thus: Inhibition of human recombinant LYN at 15 nM in presence of ATP by radiometric assay relative to control.
Assay [7] addresses Serine/threonine-protein kinase ATR (Homo sapiens) (UniProt Q13535). Kind of assay: Inhibition of human recombinant ATR at 40 nM related to control ULK1. The essentials: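 Radiometric activity assays in a panel of 327 human recombinant kinases, each run in duplicate at one inhibitor concentration. Activity remaining is expressed as percent of vehicle control, and percent inhibition is calculated as 100% minus percent activity remaining.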

In assay [8] the target is Dual specificity protein kinase CLK1 (Homo sapiens) (UniProt P49759). Kind of assay: Inhibition of human recombinant CLK1 at 40 nM in presence of ATP by radiometric assay relative to control.
Assay [9] concerns the target T1, Serine/threonine-protein kinase DCLK3 (Homo sapiens) (UniProt Q9C098).
T1 sequence (whole entry): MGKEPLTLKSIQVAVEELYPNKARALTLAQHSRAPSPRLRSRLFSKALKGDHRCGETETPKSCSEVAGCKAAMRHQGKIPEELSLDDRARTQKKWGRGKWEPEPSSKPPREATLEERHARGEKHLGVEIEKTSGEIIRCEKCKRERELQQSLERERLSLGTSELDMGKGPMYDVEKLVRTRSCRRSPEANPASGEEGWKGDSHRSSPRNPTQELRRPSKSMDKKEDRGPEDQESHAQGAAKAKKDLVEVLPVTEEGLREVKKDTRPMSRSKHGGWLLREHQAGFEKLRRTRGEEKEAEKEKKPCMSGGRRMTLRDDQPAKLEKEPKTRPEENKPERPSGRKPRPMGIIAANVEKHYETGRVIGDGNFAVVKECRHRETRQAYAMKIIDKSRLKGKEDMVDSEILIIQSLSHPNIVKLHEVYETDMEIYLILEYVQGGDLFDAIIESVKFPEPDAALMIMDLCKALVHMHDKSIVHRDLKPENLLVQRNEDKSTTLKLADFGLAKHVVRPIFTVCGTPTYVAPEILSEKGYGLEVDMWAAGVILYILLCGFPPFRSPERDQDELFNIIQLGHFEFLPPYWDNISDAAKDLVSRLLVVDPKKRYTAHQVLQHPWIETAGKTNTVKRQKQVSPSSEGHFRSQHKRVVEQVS
Kind of assay: Inhibition of human recombinant DCAMKL3 at 40 nM in presence of ATP by radiometric assay relative to control.

Assay [10] deals with Serine/threonine-protein kinase MARK1 (Homo sapiens) (UniProt Q9P0L2). The assay can be described thus: Inhibition of human recombinant MARK1 at 40 nM related to control ULK1.
Assay [11] concerns the target T2, MAP/microtubule affinity-regulating kinase 4 (Homo sapiens) (UniProt Q96L34).
T2 sequence (whole entry): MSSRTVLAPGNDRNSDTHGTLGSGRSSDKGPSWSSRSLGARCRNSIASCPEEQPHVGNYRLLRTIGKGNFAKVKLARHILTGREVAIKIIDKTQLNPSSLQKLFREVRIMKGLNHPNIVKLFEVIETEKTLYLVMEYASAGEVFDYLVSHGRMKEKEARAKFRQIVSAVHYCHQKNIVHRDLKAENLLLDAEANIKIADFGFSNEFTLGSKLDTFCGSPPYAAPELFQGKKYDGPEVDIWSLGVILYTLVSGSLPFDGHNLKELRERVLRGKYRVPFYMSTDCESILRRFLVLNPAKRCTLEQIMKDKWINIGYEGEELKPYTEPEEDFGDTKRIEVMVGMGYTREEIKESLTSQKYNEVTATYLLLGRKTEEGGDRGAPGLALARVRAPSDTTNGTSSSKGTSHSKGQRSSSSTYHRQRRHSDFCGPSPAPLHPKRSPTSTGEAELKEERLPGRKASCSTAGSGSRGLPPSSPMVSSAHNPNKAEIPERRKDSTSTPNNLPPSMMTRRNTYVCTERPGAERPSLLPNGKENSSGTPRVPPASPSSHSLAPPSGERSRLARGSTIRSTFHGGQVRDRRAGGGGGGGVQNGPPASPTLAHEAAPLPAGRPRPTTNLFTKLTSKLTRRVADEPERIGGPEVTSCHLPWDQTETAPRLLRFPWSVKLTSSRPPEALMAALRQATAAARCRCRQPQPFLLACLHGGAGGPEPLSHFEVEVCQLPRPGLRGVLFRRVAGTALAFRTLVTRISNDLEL
The assay can be described thus: Inhibition of human recombinant MARK4 at 500 nM related to control ULK1.

The target in assay [12] is Mitogen-activated protein kinase 9 (Homo sapiens) (UniProt P45984). Kind of assay: Inhibition of human recombinant JNK2 at 500 nM in presence of ATP by radiometric assay relative to control.
In assay [13] the target is Serine/threonine-protein kinase pim-2 (Homo sapiens) (UniProt Q9P1W9). Kind of assay: Inhibition of human recombinant PIM2 at 500 nM in presence of ATP by radiometric assay relative to control.
Assay [14] has as its target Epithelial discoidin domain-containing receptor 1 (Homo sapiens) (UniProt Q08345). The assay can be described thus: Inhibition of human recombinant DDR1 at 500 nM in presence of ATP by radiometric assay relative to control.
Assay [15] concerns the target Epidermal growth factor receptor (Homo sapiens) (UniProt P00533). The assay can be described thus: Inhibition of human recombinant EGFR at 500 nM related to control ULK1.
Assay [16] concerns the target Serine/threonine-protein kinase/endoribonuclease IRE1 (Homo sapiens) (UniProt O75460). The assay can be described thus: Inhibition of human recombinant IRE1 at 500 nM related to control ULK1.
The target in assay [17] is Serine/threonine-protein kinase Nek7 (Homo sapiens) (UniProt Q8TDX7). The assay can be described thus: Inhibition of human recombinant NEK7 at 500 nM related to control ULK1.
Assay [18] concerns the target Tyrosine-protein kinase JAK2 (Homo sapiens) (UniProt O60674). Kind of assay: Inhibition of human recombinant JAK2 at 500 nM related to control ULK1.

Sequence of Tyrosine-protein kinase Lyn (Homo sapiens) (P07948 2-512 limits assumed): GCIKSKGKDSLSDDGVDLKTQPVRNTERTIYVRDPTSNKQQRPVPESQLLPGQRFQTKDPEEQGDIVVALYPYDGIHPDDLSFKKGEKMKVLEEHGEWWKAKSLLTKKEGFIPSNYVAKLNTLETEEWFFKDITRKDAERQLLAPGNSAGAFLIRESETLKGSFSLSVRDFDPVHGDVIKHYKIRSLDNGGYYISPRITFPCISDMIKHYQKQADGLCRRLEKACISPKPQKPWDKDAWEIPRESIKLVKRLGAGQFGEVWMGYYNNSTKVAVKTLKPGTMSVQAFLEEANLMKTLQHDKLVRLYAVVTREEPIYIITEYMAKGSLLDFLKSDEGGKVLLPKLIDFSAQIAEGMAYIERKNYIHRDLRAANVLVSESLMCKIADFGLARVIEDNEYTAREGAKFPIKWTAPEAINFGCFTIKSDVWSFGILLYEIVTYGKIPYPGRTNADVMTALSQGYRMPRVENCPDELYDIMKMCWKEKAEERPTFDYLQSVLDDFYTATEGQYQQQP
Sequence of Epidermal growth factor receptor (Homo sapiens) (P00533 whole entry): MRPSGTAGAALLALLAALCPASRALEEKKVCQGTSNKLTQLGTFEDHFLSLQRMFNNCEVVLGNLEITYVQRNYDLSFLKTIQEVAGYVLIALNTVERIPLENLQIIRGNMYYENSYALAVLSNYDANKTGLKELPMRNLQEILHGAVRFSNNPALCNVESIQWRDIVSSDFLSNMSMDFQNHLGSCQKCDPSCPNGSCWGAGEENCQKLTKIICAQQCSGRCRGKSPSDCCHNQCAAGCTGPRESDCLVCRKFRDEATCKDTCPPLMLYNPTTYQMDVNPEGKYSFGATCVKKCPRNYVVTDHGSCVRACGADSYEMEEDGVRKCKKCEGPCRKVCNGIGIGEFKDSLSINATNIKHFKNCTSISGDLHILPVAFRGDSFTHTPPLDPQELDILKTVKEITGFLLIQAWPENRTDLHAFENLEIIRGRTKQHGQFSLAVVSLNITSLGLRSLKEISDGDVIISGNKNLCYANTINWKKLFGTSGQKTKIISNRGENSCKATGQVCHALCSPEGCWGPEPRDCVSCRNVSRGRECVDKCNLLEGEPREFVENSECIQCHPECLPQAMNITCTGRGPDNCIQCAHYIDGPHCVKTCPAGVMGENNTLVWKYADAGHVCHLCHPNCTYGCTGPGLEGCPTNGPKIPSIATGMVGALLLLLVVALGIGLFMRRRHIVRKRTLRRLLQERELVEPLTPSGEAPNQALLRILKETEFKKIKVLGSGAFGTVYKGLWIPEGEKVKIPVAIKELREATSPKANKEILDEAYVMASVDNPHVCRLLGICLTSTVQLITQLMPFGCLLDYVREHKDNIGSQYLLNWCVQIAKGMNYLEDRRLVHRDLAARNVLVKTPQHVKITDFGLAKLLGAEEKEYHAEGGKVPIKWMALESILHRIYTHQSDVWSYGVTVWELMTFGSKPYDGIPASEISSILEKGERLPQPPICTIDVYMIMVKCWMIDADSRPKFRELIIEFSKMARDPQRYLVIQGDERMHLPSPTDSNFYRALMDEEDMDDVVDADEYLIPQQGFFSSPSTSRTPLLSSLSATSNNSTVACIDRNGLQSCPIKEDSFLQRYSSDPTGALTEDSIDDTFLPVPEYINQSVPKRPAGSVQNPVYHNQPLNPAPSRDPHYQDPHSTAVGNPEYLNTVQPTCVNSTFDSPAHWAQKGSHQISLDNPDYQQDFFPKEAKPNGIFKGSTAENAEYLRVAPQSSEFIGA

Take `CC(C)[C@H](NC(=O)c1cc(-c2cnn3cc(-c4ccc(OCCN5CCCCC5)cc4)cnc23)cs1)C(F)(F)F`: the inhibition in assay [1] is 6%; in [3], 56%; in [4] it was 4%; in assay [6] it was 19%. Further, the results for the fold change (FC) in assay [2] and in assay [5] were 0.3 and 0.94, respectively.

`O=C(N[C@@H](C1CC1)C(F)(F)F)c1cc(-c2cnn3cc(-c4ccc(F)cc4)cnc23)cs1`: the fold change (FC) in assay [7] was determined as 0; in assay [10], 0.4. For the same compound, the inhibition stood at 34% in [8] and 2% in assay [9].

As for `CNC(=O)c1ccccc1Oc1nc(Nc2cc(OC)c(OC)c(OC)c2)ncc1Br`, the fold change (FC) was determined as 0.78 in [11]; 0.04 in [15]; 0 in assay [16]; 0 in [17]; 1.05 in assay [18]. For the same compound, the inhibition came out at 0% in [12], 2% in [13] and 47% in [14].
